Test results reported in ChEMBL document CHEMBL1275441, “Effect of impaired renal function on the pharmacokinetics of tomopenem (RO4908463/CS-023), a novel carbapenem” (Antimicrob Agents Chemother, 2008).

Legend:
[1] = AUC (infinity) in human with creatinine clearance of 30-49 ml/min at 1500 mg, iv administered as single dose measured after 60 mins; assay type: ADME, organism-based; parameters: dose 1500 mg, route intravenous, time infinity; conditions: plasma
Outline: (§1)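 Single 1,500 mg i.v. infusion over 60 min, eight subjects per renal-function group (creatinine clearance by Cockcroft-Gault at screening). Blood was sampled predose and at 1–48 h, and the plasma was stabilized 1:1 with 0.5 M MOPS pH 6.0, kept from light and frozen at −70°C. Parent and metabolite were measured by a validated bioanalytical method. Noncompartmental analysis: t1/2 = ln2/λz from ≥3 terminal points, Cmax/Tmax from raw data, ratio = AUC∞ metabolite/parent.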

[2] = Volume of distribution at steady state in human with creatinine clearance of =< 30 ml/min at 1500 mg, iv administered as single dose measured after 60 mins; assay type: ADME, organism-based; conditions: in vivo, read-out: Vdss
Outline: (§2)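 Eight subjects per CL_CR group (Cockcroft-Gault) received 1,500 mg i.v. over 60 min. Plasma was sampled predose and from 1 to 48 h, mixed with equal-volume 0.5 M MOPS pH 6.0, frozen at −70°C light-protected, and assayed by a validated method. Parameters were derived noncompartmentally from actual times, with T_max taken from raw data as a median and CL/V_ss as means ± SD.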

[3] = Tmax in human with creatinine clearance of 30-49 ml/min at 1500 mg, iv administered as single dose; assay type: ADME, organism-based; conditions: in vivo; outline: as §2
[4] = AUC (infinity) in human with creatinine clearance of =< 30 ml/min at 1500 mg, iv administered as single dose measured after 60 mins; assay type: ADME, organism-based; parameters: dose 1500 mg, time infinity, route intravenous; conditions: plasma; outline: as §1
[5] = Tmax in human with creatinine clearance of 50-79 ml/min at 1500 mg, iv administered as single dose; assay type: ADME, organism-based; conditions: in vivo; outline: as §2
[6] = Tmax in human with creatinine clearance of => 80 ml/min at 1500 mg, iv administered as single dose; assay type: ADME, organism-based; conditions: in vivo; outline: as §2
[7] = Renal clearance in human with creatinine clearance of 50-79 ml/min at 1500 mg, iv administered as single dose after 24 hrs; assay type: ADME, organism-based, Kidney; conditions: in vivo, read-out: CL_renal (converted)
Outline: (§3)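 Single 1,500 mg i.v. infusion over 60 min, with 8 subjects per renal-function group (CL_CR by Cockcroft-Gault at screening). Urine was collected at 0–6, 6–12 and 12–24 h, volume and pH recorded, and aliquots mixed 1:1 with 0.5 M MOPS. Samples were frozen at −70°C, protected from light, and assayed by a validated method. CL_R = A_e24/AUC₂₄.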

[8] = AUC (infinity) in human with creatinine clearance of => 80 ml/min at 1500 mg, iv administered as single dose measured after 60 mins; assay type: ADME, organism-based; parameters: dose 1500 mg, time infinity, route intravenous; conditions: plasma; outline: as §1
Homo sapiens [9] = assay: Drug metabolism in human with creatinine clearance of 50-79 ml/min assessed as RO4957463 apparent half life at 1500 mg, iv administered as single dose; assay type: ADME, organism-based; conditions: in vivo; outline: as §1
Homo sapiens [10] = assay: Ratio of RO4957463 AUC (infinity) to compound AUC (infinity) in human with creatinine clearance of => 80 ml/min at 1500 mg, iv administered as single dose measured after 60 mins; assay type: ADME, organism-based; conditions: in vivo, 1 h; outline: as §1
[11] = Total clearance in human with creatinine clearance of 50-79 ml/min at 1500 mg, iv administered as single dose measured after 60 mins; assay type: ADME, organism-based; conditions: in vivo; outline: as §2
[12] = Volume of distribution at steady state in human with creatinine clearance of => 80 ml/min at 1500 mg, iv administered as single dose measured after 60 mins; assay type: ADME, organism-based; conditions: in vivo, read-out: Vdss; outline: as §2
Homo sapiens [13] = assay: Drug metabolism in human with creatinine clearance of => 80 ml/min assessed as RO4957463 AUC (infinity) at 1500 mg, iv administered as single dose measured after 60 mins; assay type: ADME, organism-based; parameters: dose 1500 mg, route intravenous, time infinity; conditions: in vivo, 1 h; outline: as §1
[14] = Total clearance in human with creatinine clearance of 30-49 ml/min at 1500 mg, iv administered as single dose measured after 60 mins; assay type: ADME, organism-based; conditions: in vivo; outline: as §2
Homo sapiens [15] = assay: Drug excretion in human with creatinine clearance of => 80 ml/min at 1500 mg, iv administered as single dose after 24 hrs; assay type: ADME, organism-based; conditions: in vivo
Outline: (§4)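 After a single 1,500 mg i.v. infusion over 60 min, urine was collected 0–6, 6–12 and 12–24 h post-dose, with volume and pH recorded. Aliquots were mixed 1:1 with 0.5 M MOPS, protected from light and frozen at −70°C. Parent and metabolite were assayed by a validated method. CLR = Ae24/plasma AUC24. n = 8 per group, mean ± SD.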

[16] = Dose normalized excretion in human with creatinine clearance of => 80 ml/min at 1500 mg, iv administered as single dose after 24 hrs; assay type: ADME, organism-based; conditions: in vivo, read-out: Activity; outline: as §4
Homo sapiens [17] = assay: Drug metabolism in human with creatinine clearance of 50-79 ml/min assessed as RO4957463 Cmax at 1500 mg, iv administered as single dose measured after 60 mins; assay type: ADME, organism-based; parameters: dose 1500 mg, route intravenous; conditions: in vivo, 1 h; outline: as §1
[18] = Apparent half-life in human with creatinine clearance of => 80 ml/min at 1500 mg, iv administered as single dose; assay type: ADME, organism-based; conditions: in vivo; outline: as §1
[19] = Renal clearance in human with creatinine clearance of =< 30 ml/min at 1500 mg, iv administered as single dose after 24 hrs; assay type: ADME, organism-based, Kidney; conditions: in vivo, read-out: CL_renal (converted); outline: as §3
[20] = Total clearance in healthy human at 700 mg, iv administered as single dose; assay type: ADME, organism-based; conditions: in vivo
[21] = Total clearance in human with creatinine clearance of =< 30 ml/min at 1500 mg, iv administered as single dose after 60 mins after 60 mins; assay type: ADME, organism-based; conditions: in vivo; outline: as §2
[22] = Total clearance in human with creatinine clearance of => 80 ml/min at 1500 mg, iv administered as single dose measured after 60 mins; assay type: ADME, organism-based; conditions: in vivo; outline: as §2
Homo sapiens [23] = assay: Drug metabolism in human with creatinine clearance of 50-79 ml/min assessed as RO4957463 Tmax at 1500 mg, iv administered as single dose measured after 60 mins; assay type: ADME, organism-based; conditions: in vivo, 1 h; outline: as §1
Homo sapiens [24] = assay: Drug metabolism in human with creatinine clearance of => 80 ml/min assessed as RO4957463 Tmax at 1500 mg, iv administered as single dose; assay type: ADME, organism-based; conditions: in vivo; outline: as §1
[25] = Cmax in human with creatinine clearance of =< 30 ml/min at 1500 mg, iv administered as single dose measured after 60 mins; assay type: ADME, organism-based; parameters: dose 1500 mg, route intravenous; conditions: in vivo; outline: as §1
Homo sapiens [26] = assay: Drug excretion in human with creatinine clearance of 50-79 ml/min at 1500 mg, iv administered as single dose after 24 hrs; assay type: ADME, organism-based; conditions: in vivo; outline: as §4
Homo sapiens [27] = assay: Drug metabolism in human with creatinine clearance of 30-49 ml/min assessed as RO4957463 Tmax at 1500 mg, iv administered as single dose; assay type: ADME, organism-based; conditions: in vivo; outline: as §1
[28] = Dose normalized excretion in human with creatinine clearance of =< 30 ml/min at 1500 mg, iv administered as single dose after 24 hrs; assay type: ADME, organism-based; conditions: in vivo, read-out: Activity; outline: as §4
Homo sapiens [29] = assay: Drug excretion in human with creatinine clearance of =< 30 ml/min at 1500 mg, iv administered as single dose after 24 hrs; assay type: ADME, organism-based; conditions: in vivo; outline: as §4
[30] = Cmax in human with creatinine clearance of 50-79 ml/min at 1500 mg, iv administered as single dose measured after 60 mins; assay type: ADME, organism-based; parameters: dose 1500 mg, route intravenous; conditions: in vivo; outline: as §1
[31] = AUC (infinity) in human with creatinine clearance of 50-79 ml/min at 1500 mg, iv administered as single dose measured after 60 mins; assay type: ADME, organism-based; parameters: dose 1500 mg, route intravenous, time infinity; conditions: plasma; outline: as §1
Homo sapiens [32] = assay: Drug metabolism in human with creatinine clearance of 30-49 ml/min assessed as RO4957463 Cmax at 1500 mg, iv administered as single dose measured after 60 mins; assay type: ADME, organism-based; parameters: dose 1500 mg, route intravenous; conditions: in vivo, 1 h; outline: as §1

C[C@@H](O)[C@H]1C(=O)N2C(C(=O)O)=C(S[C@H]3C[C@@H](C(=O)N4CC[C@H](NC(=O)CNC(=N)N)C4)N(C)C3)[C@H](C)[C@H]12 [TOMOPENEM]
AUC(0-inf) [1]: 517 µg·h/mL | Vd [2]: 16.4 L | Tmax [3]: 1 h | AUC(0-inf) [4]: 1040 µg·h/mL | Tmax [5]: 1 h | Tmax [6]: 1 h | CL renal at 24 h [7]: 61.3 mL/min | AUC(0-inf) [8]: 191 µg·h/mL | t1/2 (Homo sapiens [9]): 5.02 h | Ratio (Homo sapiens [10]): 0.1 | clearance [11]: 84.7 mL/min | Vd [12]: 18.8 L | AUC (Homo sapiens [13]): 18.5 µg·h/mL | clearance [14]: 51 mL/min | Activity (Homo sapiens [15]): 862 mg | dose excreted at 24 h [16]: 57.4% | Cmax (Homo sapiens [17]): 4.31 µg/mL | half-life [18]: 134 min | CL renal at 24 h [19]: 9.83 mL/min | clearance [20]: 135 mL/min | clearance [21]: 25.3 mL/min | clearance [22]: 135 mL/min | Tmax (Homo sapiens [23]): 1 h | Tmax (Homo sapiens [24]): 1.01 h | Cmax [25]: 116 µg/mL | Activity (Homo sapiens [26]): 1090 mg | Tmax (Homo sapiens [27]): 5 h | dose excreted at 24 h [28]: 41.2% | Activity (Homo sapiens [29]): 618 mg | Cmax [30]: 106 µg/mL | AUC(0-inf) [31]: 304 µg·h/mL | Cmax (Homo sapiens [32]): 5.24 µg/mL
